Consider four compounds from ChEMBL document CHEMBL3826876, “Toward the Development of Specific G-Quadruplex Binders: Synthesis, Biophysical, and Biological Studies of New Hydrazone Derivatives” (J Med Chem, 2016).

Data set [1] is described as follows: Binding affinity to synthetic telomere 23 parallel G-quadruplex DNA assessed as change in melting temperature at 4 mol equiv in presence of 100 mM KCl buffer by circular dichroism spectroscopic analysis. An outline of the steps: (§1)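 CD melting, 20-100 °C at 1 °C/min, signal at 264 (parallel), 290 (antiparallel) or 280 nm (duplex). G4 DNA 10 µM or duplex 15 µM, folded by heating at 90 °C 5 min and slow cooling, in 10 mM potassium phosphate (c-kit1, Tel23, Tel26) or lithium phosphate (Tel23-p, ds12) pH 7.0 with 100 mM KCl. Ligand 4 equiv; Tm by curve fit, ΔTm vs DNA alone; duplicate average.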
(Circular dichroism is widely used to follow secondary structure.)

A short description of data set [2]: Effect on preformed synthetic c-MYC parallel G-quadruplex DNA topology in tris buffer after 10 mins by circular dichroism titration method.
The nature of data set [3]: Binding affinity to synthetic c-MYC G-quadruplex DNA assessed as change in melting temperature at 4 mol equiv in presence of 20 mM KCl buffer by circular dichroism spectroscopic analysis.
A short description of data set [4]: Binding affinity to synthetic c-KIT2 G-quadruplex DNA assessed as increase in thermal stability in presence of 20 mM KCl buffer by circular dichroism spectroscopic analysis. The method, boiled down: (§2)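 CD melting in 5 mM potassium phosphate, 20 mM KCl, 10 µM folded G4, heated 20-100 °C at 1 °C/min; ligand:DNA ratios 1:1, 2:1 and 4:1 compared; Tm from curve fit.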

Data set [5] is described as follows: Effect on synthetic telomere 23 G-quadruplex DNA topology at 4 mol equiv by circular dichroism spectroscopic analysis. The method, boiled down: (§3)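 CD spectra at 20 °C, 230-360 nm, 3 scans averaged, baseline subtracted; 10 µM G4 or 15 µM duplex in potassium- or lithium-phosphate pH 7.0 buffers with 100 mM KCl (c-kit2, c-myc: 5 mM potassium phosphate, 20 mM KCl); ligand 4 molar equiv added to folded DNA from 6 mM DMSO stock.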

A short description of data set [6]: Effect on synthetic c-KIT1 G-quadruplex DNA topology at 4 mol equiv by circular dichroism spectroscopic analysis. An outline of the steps:
as §3

Data set [7] is described as follows: Effect on synthetic c-KIT2 G-quadruplex DNA topology at 4 mol equiv by circular dichroism spectroscopic analysis. The method, boiled down:
as §3

Data set [8] can be described thus: Effect on synthetic c-MYC G-quadruplex DNA topology at 4 mol equiv by circular dichroism spectroscopic analysis. An outline of the steps:
as §3

Data set [9] is described as follows: Effect on synthetic telomere 23 parallel G-quadruplex DNA topology at 4 mol equiv by circular dichroism spectroscopic analysis. The method, boiled down:
as §3

The nature of data set [10]: Effect on synthetic telomere 26 G-quadruplex DNA topology at 4 mol equiv by circular dichroism spectroscopic analysis. The method, boiled down: as §3
Data set [11] can be described thus: Effect on synthetic self-complementary DNA 12-mer duplex topology at 4 mol equiv in presence of K+ ions by circular dichroism spectroscopic analysis. The method, boiled down: as §3
The nature of data set [12]: Binding affinity to synthetic c-KIT1 G-quadruplex DNA assessed as change in melting temperature at 4 mol equiv in presence of 100 mM KCl buffer by circular dichroism spectroscopic analysis. An outline of the steps:
as §1

A short description of data set [13]: Binding affinity to synthetic c-KIT2 G-quadruplex DNA assessed as change in melting temperature at 4 mol equiv in presence of 20 mM KCl buffer by circular dichroism spectroscopic analysis. The method, boiled down:
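CD melting as for other targets (20-100 °C, 1 °C/min, 10 µM folded G4, ligand 4 equiv), but in 5 mM potassium phosphate with 20 mM KCl; c-kit2 read at 264 nm as parallel G4. ΔTm from fitted Tm, duplicate average.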

A short description of data set [14]: Binding affinity to synthetic telomere 23 G-quadruplex DNA assessed as change in melting temperature at 4 mol equiv in presence of 100 mM KCl buffer by circular dichroism spectroscopic analysis. The method, boiled down:
as §1

Data set [15] in a line: Binding affinity to synthetic telomere 26 G-quadruplex DNA assessed as change in melting temperature at 4 mol equiv in presence of 100 mM KCl buffer by circular dichroism spectroscopic analysis. The method, boiled down:
as §1

The nature of data set [16]: Binding affinity to synthetic self-complementary DNA 12-mer duplex assessed as change in melting temperature at 4 mol equiv in presence of 100 mM KCl buffer by circular dichroism spectroscopic analysis. The method, boiled down:
as §1

Data set [17] is described as follows: Binding affinity to synthetic c-MYC G-quadruplex DNA assessed as increase in thermal stability in presence of 20 mM KCl buffer by circular dichroism spectroscopic analysis. An outline of the steps:
as §2

A further data set is filed under the species Homo sapiens. Nature of the data set: Binding affinity to human 5'-FAM/3'-TAMRA labeled telomere 21 G-quadruplex DNA assessed as increase in melting temperature by FRET assay. The method, boiled down:
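FRET melting screen in 60 mM potassium cacodylate pH 7.4, labelled probe 400 nM annealed at 85 °C for 10 min; ligands at various concentrations up to 20 µM, diluted from 10 mM DMSO stock via 10 mM HCl. Excitation 450-495 nm, emission 515-545 nm, 30-100 °C in 0.5 °C steps with 30 s hold; ΔTm by curve fitting, triplicate.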

Data set [18] can be described thus: Binding affinity to 5'-FAM/3'-TAMRA labeled c-KIT2 G-quadruplex DNA (unknown origin) assessed as change in melting temperature at 4:1 ligand:DNA ratio in presence of 20 mM KCl buffer by FRET assay. The method, boiled down:
(§4)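 FRET melting of FAM/TAMRA-labelled G4 oligos (400 nM, annealed 85 °C 10 min) with ligand at 4 equiv, same buffers as CD (20 mM KCl for c-kit2 and c-myc; 100 mM KCl for telomeric parallel form, annealed at high concentration). Excitation 450-495 nm, emission 515-545 nm, read every 0.5 °C over 30-100 °C; ΔTm by curve fit; duplicate runs averaged.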

Data set [19] in a line: Binding affinity to 5'-FAM/3'-TAMRA labeled c-MYC G-quadruplex DNA (unknown origin) assessed as change in melting temperature at 4:1 ligand:DNA ratio in presence of 20 mM KCl buffer by FRET assay. The method, boiled down: as §4
The nature of data set [20]: Binding affinity to human 5'-FAM/3'-TAMRA labeled telomere 21 parallel G-quadruplex DNA (unknown origin) assessed as change in melting temperature at 4:1 ligand:DNA ratio in presence of 100 mM KCl buffer by FRET assay. The method, boiled down:
as §4

Data set [21] is described as follows: Induction of parallel G-quadruplex formation in synthetic unfolded c-KIT1 DNA assessed as increase in molar ellipticity after 10 mins by in absence of metal cation circular dichroism titration method. The method, boiled down: (§5)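 CD titration without metal ions: unfolded oligonucleotide 12-15 µM in 50 mM Tris; ligand added in 0.5 equiv steps, spectrum recorded 10 min after each addition at 20 °C, 230-360 nm, 3 scans averaged.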

Data set [22] in a line: Induction of parallel G-quadruplex formation in synthetic unfolded c-KIT2 DNA assessed as increase in molar ellipticity after 10 mins in absence of metal cation by circular dichroism titration method. The method, boiled down:
as §5

The nature of data set [23]: Induction of G-quadruplex formation in synthetic unfolded telomere 23 DNA assessed as increase in molar ellipticity after 10 mins in absence of metal cation by circular dichroism titration method. An outline of the steps:
as §5

The test system of data set [24] is U2OS. Nature of the data set: Stabilization of nuclear G-quadruplex DNA in human U2OS cells at 10 uM after 24 hrs by DAPI staining based immunofluorescence assay. The data set is classed as cell-based. An outline of the steps: (§6)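 U2OS seeded at 100000 cells/ml, treated 24 h after seeding for 24 h; fixed methanol:acetic acid 3:1, 0.1% Triton X-100, 2% milk block. Stained with in-house His-purified BG4, anti-FLAG, Alexa 488 anti-rabbit; nuclei DAPI. Per-cell signal as corrected total cell fluorescence; Student's t test.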

Data set [25] deals with U2OS. Description: Cytotoxicity against human U2OS cells assessed as cell killing after 1 hr by MTT assay. The data set is classed as functional, cell-based. The method, boiled down: (§7)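 U2OS and HCT116 in DMEM with 10% FBS, 1% L-glutamine, seeded at 40000 cells/ml; 24 h later exposed for 1 h or 24 h, then drug-free medium 1-2 days. MTT 1 h at 37 °C, DMSO solubilisation, absorbance 595 nm. IC50 by linear regression; two independent experiments in triplicate, mean ± SE.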

A short description of data set [26]: Cytotoxicity against human HCT116 cells assessed as cell killing after 1 hr by MTT assay. Format: functional, cell-based. Conditions: HCT-116, 1 h. The method, boiled down: as §7
A general note: Formazan colour is commonly taken as a measure of viable cells.

For data set [27], the system named is U2OS. Nature of the data set: Cytotoxicity against human U2OS cells assessed as cell killing after 24 hrs by MTT assay. The data set is classed as functional, cell-based. The method, boiled down:
as §7

A short description of data set [28]: Cytotoxicity against human HCT116 cells assessed as cell killing after 24 hrs by MTT assay. The data set is classed as functional, cell-based. The settings on record: HCT-116, 24 h. An outline of the steps:
as §7

Data set [29] deals with U2OS. Description: Cytotoxicity against human U2OS cells assessed as cell death after 24 hrs by FACS analysis. Format: cell-based. On the technique in general: In flow cytometry, cells or beads pass a laser one at a time.
Data set [30] deals with U2OS. Description: Cytotoxicity against human U2OS cells assessed as cell death after 24 hrs by microscopic analysis. Format: cell-based.
Data set [31] has as its system U2OS. Description: Stabilization of nuclear G-quadruplex DNA in human U2OS cells at 2 to 10 uM after 24 hrs by DAPI staining based immunofluorescence assay. The data set is classed as cell-based. An outline of the steps: as §6

pIC50: −log10 of the molar value. Calls of active or inactive are those of the source. The rule behind the calls is not given here.

Turning to `C(=N\NC1=NCCN1)/c1c(-c2ccccc2)nc2n1ccc1nc(-c3ccccc3)c(/C=N/NC3=NCCN3)n12`, the ΔTm – broadly, the change in melting temperature against a reference sample – in data set [1] is 10.8 °C; in data set [3], over 15 °C; in data set [12], 1.6 °C; in data set [13], over 20 °C; in [14], -14 °C; in [15], -8.9 °C. Further, the ΔTm in data set [16] was 1.3 °C; in data set [18], over 20 °C; in data set [19], over 15 °C; in data set [20], over 15 °C. The result in data set [2], in [5], in data set [6], in data set [7], in data set [8] and in data set [9] was inactive. In addition, the outcome in data set [10], in data set [11] and in [23] was inactive. Moreover, the Activity result in [4], in [17] and in [21] was “Dose-dependent effect” in each case. Besides, the result (in the data set filed under Homo sapiens; in [22]) was Active.
As for `N=C(N)N/N=C/c1c(-c2ccccc2)nc2ccn3c(/C=N/N=C(N)N)c(-c4ccccc4)nc3n12`, the ΔTm in [1] was over 20 °C; in data set [3], over 20 °C; in data set [12], over 15 °C; in [13], over 20 °C; in [14], -10 °C; in data set [15], -4.5 °C. For the same compound, the ΔTm in [16] turned out to be 0.1 °C. Further, the result in data set [5], in [6], in [7], in [8], in data set [9] and in data set [10] was inactive. The result in data set [11] was inactive. Moreover, the result in the data set listed under Homo sapiens and with U2OS [24] was Active.
For the compound `Cl.Cl.N=C(N)N/N=C/c1c(-c2ccccc2)nc2n1ccc1nc(-c3ccccc3)c(/C=N/NC(=N)N)n12`, the pIC50 (commonly −log10 of the IC50, conventionally taken in molar units) in the data set on U2OS [25] is 4.00; in data set [26], 4.46; in the data set on U2OS [27], 4.80; in data set [28], 5.29. Besides, the Activity result with U2OS [29] and in the data set on U2OS [30] was “Non-toxic” throughout.
On to `O=Cc1c(-c2ccccc2)nc2n1ccc1nc(-c3ccccc3)c(C=O)n12`, for which the pIC50 with U2OS [25] is 4.34; in data set [26], 4.77; in the data set with U2OS [27] it was 5.04; in data set [28], 5.39. Moreover, the result with U2OS [31] was inactive.
